{
  "source": "ChEMBL document CHEMBL1152300",
  "about": "“Ligand specificity of constitutive androstane receptor as probed by induced-fit docking and mutagenesis” (J Med Chem, 2008)",
  "key": {"[1]": {"biological_target": "T1, Nuclear receptor subfamily 1 group I member 3 (Mus musculus, UniProt O35627, F171A)", "T1 sequence (O35627 whole entry F171A, the tested form may be a part)": "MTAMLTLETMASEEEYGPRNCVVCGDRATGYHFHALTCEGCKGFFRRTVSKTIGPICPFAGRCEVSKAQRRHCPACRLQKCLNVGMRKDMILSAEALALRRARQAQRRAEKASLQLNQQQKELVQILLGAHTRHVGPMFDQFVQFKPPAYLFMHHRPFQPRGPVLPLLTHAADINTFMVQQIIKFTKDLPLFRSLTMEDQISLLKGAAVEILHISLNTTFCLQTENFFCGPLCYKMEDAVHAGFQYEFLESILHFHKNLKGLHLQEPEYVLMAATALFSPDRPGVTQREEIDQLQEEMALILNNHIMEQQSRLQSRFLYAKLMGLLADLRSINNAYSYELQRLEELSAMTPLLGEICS", "assay": "Enhancement of nuclear co-repressor receptor binding to mouse CAR F171A mutant […] at 10 uM by yeast two-hybrid assay", "format": "cell-based", "how_it_was_run": "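Yeast two-hybrid assay. Yeast co-expressing wild-type or mutant mouse CAR LBD and the NCoR partner were selected on SD plates lacking leucine and tryptophan. Pooled, amplified colonies were treated with DMSO or test chemical for 3.5 h. β-galactosidase activity was normalized to cell density and referenced to the 10 µM androstenol interaction (=100). Mean ± standard deviation of two determinations, each in triplicate.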"}, "[2]": {"biological_target": "Nuclear receptor subfamily 1 group I member 3 (Mus musculus, UniProt O35627, F171L)", "sequence (O35627 whole entry F171L, the tested form may be a part)": "as the sequence (O35627 whole entry F171A, the tested form may be a part) above, with A171L counted along it", "assay": "Enhancement of nuclear co-repressor receptor binding to mouse CAR F171L mutant […] at 10 uM by yeast two-hybrid assay", "format": "cell-based", "how_it_was_run": "(§1)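 Yeast two-hybrid: yeast expressing wild-type or mutant mouse CAR LBD plus SRC-1 or NCoR, selected on SD medium lacking Leu and Trp. Pooled colonies treated with DMSO or test chemical for 3.5 h. β-Galactosidase normalized to cell density. SRC-1 reference: wild-type + DMSO = 100. NCoR reference: 10 µM androstenol = 100. Mean ± SD, two independent determinations, each in triplicate.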"}, "[3]": {"biological_target": "T2, Nuclear receptor subfamily 1 group I member 3 (Mus musculus, UniProt O35627, L353A)", "T2 sequence (O35627 whole entry L353A)": "as the sequence (O35627 whole entry F171A, the tested form may be a part) above, with A171F, L353A counted along it", "assay": "Enhancement of nuclear co-repressor receptor binding to mouse CAR L353A mutant […] at 10 uM by yeast two-hybrid assay", "format": "cell-based", "how_it_was_run": "as §1"}, "[4]": {"biological_target": "T3, Nuclear receptor subfamily 1 group I member 3 (Mus musculus, UniProt O35627)", "T3 sequence (O35627 whole entry)": "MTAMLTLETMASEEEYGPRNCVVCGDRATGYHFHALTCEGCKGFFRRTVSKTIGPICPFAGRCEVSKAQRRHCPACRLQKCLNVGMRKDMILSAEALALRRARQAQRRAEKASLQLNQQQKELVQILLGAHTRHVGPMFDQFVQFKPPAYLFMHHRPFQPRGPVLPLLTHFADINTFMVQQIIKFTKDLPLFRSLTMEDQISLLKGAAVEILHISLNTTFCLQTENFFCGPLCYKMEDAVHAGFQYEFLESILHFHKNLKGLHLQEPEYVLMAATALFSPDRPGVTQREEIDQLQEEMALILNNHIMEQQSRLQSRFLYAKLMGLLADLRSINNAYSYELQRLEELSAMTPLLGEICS", "assay": "Activation of wild type mouse CAR expressed in HEK293 cells at 10 uM by mammalian one-hybrid assay", "conditions": "hek293, 10 µM"}, "[5]": {"biological_target": "Nuclear receptor subfamily 1 group I member 3 (Mus musculus, UniProt O35627, L212A)", "sequence (O35627 whole entry L212A)": "as the sequence (O35627 whole entry F171A, the tested form may be a part) above, with A171F, L212A counted along it", "assay": "Enhancement of steroid receptor co-activator 1 binding to mouse CAR L212A mutant […] at 10 uM by yeast two-hybrid assay", "format": "cell-based"}, "[6]": {"biological_target": "T4, Nuclear receptor subfamily 1 group I member 3 (Mus musculus, UniProt O35627, T350M)", "T4 sequence (O35627 whole entry T350M)": "as the sequence (O35627 whole entry F171A, the tested form may be a part) above, with A171F, T350M counted along it", "assay": "Enhancement of steroid receptor coactivator 1 binding to mouse CAR T350M mutant […] at 10 uM by yeast two-hybrid assay", "format": "cell-based", "how_it_was_run": "as §1"}, "[7]": {"biological_target": "T1, Nuclear receptor subfamily 1 group I member 3", "conditions": "HEK293, mouse"}, "[8]": {"biological_target": "T1, Nuclear receptor subfamily 1 group I member 3", "assay": "Effect on steroid receptor co-activator 1 binding to mouse CAR F171A mutant […] at 1 uM by yeast two-hybrid assay", "format": "cell-based", "conditions": "read-out: Activity", "how_it_was_run": "(§2)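 Yeast expressing wild-type or mutant mouse CAR LBD plus SRC-1, selected on SD plates lacking leucine and tryptophan. Pooled colonies treated with DMSO or compound for 3.5 h. β-Galactosidase activity normalized to cell density. Reference is wild-type CAR + SRC-1 with DMSO (=100). Mean ± SD of two independent determinations, each in triplicate.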"}, "[9]": {"biological_target": "T5, Nuclear receptor subfamily 1 group I member 3 (Mus musculus, UniProt O35627, I252L)", "T5 sequence (O35627 whole entry I252L)": "as the sequence (O35627 whole entry F171A, the tested form may be a part) above, with A171F, I252L counted along it", "assay": "Effect on nuclear co-repressor receptor binding to mouse CAR I252L mutant […] at 1 uM by yeast two-hybrid assay", "format": "cell-based", "conditions": "read-out: Activity", "how_it_was_run": "as §2, with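 “NCoR,” for “SRC-1,”, “10 µM androstenol” for “wild-type CAR + SRC-1 with DMSO”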"}, "[10]": {"biological_target": "T6, Nuclear receptor subfamily 1 group I member 3 (Mus musculus, UniProt O35627, S251L)", "T6 sequence (O35627 whole entry S251L, the tested form may be a part)": "as the sequence (O35627 whole entry F171A, the tested form may be a part) above, with A171F, S251L counted along it", "assay": "Activation of mouse CAR S251L mutant expressed in HEK293 cells at 10 uM by mammalian one-hybrid assay", "format": "cell-based", "conditions": "hek293, 10 µM", "how_it_was_run": "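GAL4 DBD fused to mouse CAR LBD (residues 118-358), wild type or point mutant, cotransfected with UASx4-tk-luc reporter and pCMVβ into HEK293 cells. Cells cultured with DMSO (0.1% v/v) or compound (final 1, 2 or 10 µM). Lysed 24 h post-transfection. Luciferase normalized to β-galactosidase, expressed relative to empty GAL4 vector (=1.0). Mean ± SD, three independent experiments.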"}, "[11]": {"biological_target": "T4, Nuclear receptor subfamily 1 group I member 3", "assay": "Activation of mouse CAR T350M mutant expressed in HEK293 cells at 2 uM by mammalian one-hybrid assay", "format": "cell-based", "conditions": "hek293, 2 µM", "how_it_was_run": "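GAL4-DBD fused to mouse CAR LBD (residues 118-358), wild-type or point mutant, cotransfected with UASx4-tk-luc reporter and pCMVβ into HEK293 cells. Cells were exposed to final 1 µM, 2 µM or 10 µM test chemical, or 0.1% v/v DMSO, for 24 h after transfection. Luciferase was normalized to β-galactosidase and set against empty GAL4 vector (=1.0). Mean ± standard deviation, three independent experiments.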"}, "[12]": {"biological_target": "T1, Nuclear receptor subfamily 1 group I member 3", "assay": "Effect on nuclear co-repressor receptor binding to mouse CAR F171A mutant […] at 2 uM by yeast two-hybrid assay", "format": "cell-based", "conditions": "read-out: Activity", "how_it_was_run": "as §1"}, "[13]": {"biological_target": "T6, Nuclear receptor subfamily 1 group I member 3", "assay": "Decrease in nuclear co-repressor receptor binding to mouse CAR S251L mutant […] at 2 uM by yeast two-hybrid assay", "format": "cell-based", "design": "scale not given: the % may be the effect or the level left", "how_it_was_run": "as §1"}, "[14]": {"biological_target": "T5, Nuclear receptor subfamily 1 group I member 3", "assay": "Effect on steroid receptor coactivator 1 binding to mouse CAR I252L mutant […] at 2 uM by yeast two-hybrid assay", "format": "cell-based", "conditions": "read-out: Activity", "how_it_was_run": "as §1"}, "[15]": {"biological_target": "T7, Nuclear receptor subfamily 1 group I member 3 (Mus musculus, UniProt O35627, Y336A)", "T7 sequence (O35627 whole entry Y336A)": "as the sequence (O35627 whole entry F171A, the tested form may be a part) above, with A171F, Y336A counted along it", "assay": "Decrease in nuclear co-repressor receptor binding to mouse CAR Y336A mutant […] at 2 uM by yeast two-hybrid assay", "format": "cell-based", "conditions": "read-out: Activity", "how_it_was_run": "as §1"}, "[16]": {"biological_target": "T7, Nuclear receptor subfamily 1 group I member 3", "assay": "Decrease in steroid receptor coactivator 1 binding to mouse CAR Y336A mutant […] at 2 uM by yeast two-hybrid assay", "format": "cell-based", "conditions": "read-out: Activity", "how_it_was_run": "as §1"}, "[17]": {"biological_target": "T2, Nuclear receptor subfamily 1 group I member 3", "assay": "Decrease in nuclear co-repressor receptor binding to mouse CAR L353A mutant […] at 2 uM by yeast two-hybrid assay", "format": "cell-based", "conditions": "read-out: Activity", "how_it_was_run": "as §1"}, "[18]": {"biological_target": "T2, Nuclear receptor subfamily 1 group I member 3", "assay": "Effect on steroid receptor coactivator 1 binding to mouse CAR L353A mutant […] at 2 uM by yeast two-hybrid assay", "format": "cell-based", "conditions": "read-out: Activity", "how_it_was_run": "as §1"}},
  "data": [
    {"smiles": "COc1ccc(C(=O)CCCc2ccccc2)cc1", "values": [
      {"measurement": "Activity", "setting": "[1]", "result": ">= 50%"},
      {"measurement": "Activity", "setting": "[2]", "result": ">= 50%"},
      {"measurement": "Activity", "setting": "[3]", "result": ">= 50%"},
      {"measurement": "Activity", "setting": "[4]", "result": 40, "unit": "%"}
    ]},
    {"smiles": "COc1ccccc1CC(CC(=O)Cc1ccccc1)OC", "note": "(stereo not given)", "values": [
      {"measurement": "Activity", "setting": "[5]", "result": "> 150", "unit": "%"},
      {"measurement": "Activity", "setting": "[6]", "result": "> 50", "unit": "%"},
      {"measurement": "activity at 10 µM", "setting": "[7]", "result": "< 50", "unit": "%"}
    ]},
    {"smiles": "Clc1cnc(Oc2ccc(Oc3ncc(Cl)cc3Cl)cc2)c(Cl)c1", "values": [
      {"measurement": "activity at 1 µM", "setting": "[8]", "result": "< 50", "unit": "%"},
      {"measurement": "activity at 1 µM", "setting": "[9]", "result": "< 50", "unit": "%"}
    ]},
    {"smiles": "C[C@]12CC[C@@H](O)C[C@@H]1CC[C@@H]1[C@@H]2CC[C@]2(C)C=CC[C@@H]12", "note": "[ANDROSTENOL]", "values": [
      {"measurement": "Activity", "setting": "[10]", "result": "< 50", "unit": "%"}
    ]},
    {"smiles": "Clc1ccccc1C(c1ccccc1)(c1ccccc1)n1ccnc1", "note": "[CLOTRIMAZOLE]", "values": [
      {"measurement": "Activity", "setting": "[11]", "result": "> 100", "unit": "%"},
      {"measurement": "activity at 2 µM", "setting": "[12]", "result": "< 50", "unit": "%"},
      {"measurement": "Activity", "setting": "[13]", "result": ">= 50%"},
      {"measurement": "activity at 2 µM", "setting": "[14]", "result": "< 50", "unit": "%"},
      {"measurement": "inhibition at 2 µM", "setting": "[15]", "result": "≥ 50", "unit": "%"},
      {"measurement": "inhibition at 2 µM", "setting": "[16]", "result": "≥ 50", "unit": "%"},
      {"measurement": "inhibition at 2 µM", "setting": "[17]", "result": "≥ 50", "unit": "%"},
      {"measurement": "activity at 2 µM", "setting": "[18]", "result": "< 50", "unit": "%"}
    ]},
    {"smiles": "COc1ccc(C(c2ccc(OC)cc2)C(Cl)(Cl)Cl)cc1", "note": "[METHOXYCHLOR]", "values": [
      {"measurement": "Activity", "setting": "[1]", "result": ">= 50%"},
      {"measurement": "Activity", "setting": "[5]", "result": ">= 50%"}
    ]}
  ]
}
